Assay type in all cases: functional
The test system of test [1] is Haemonchus contortus. The test is described as follows: Anthelmintic activity against benzimidazole-resistant Haemonchus contortus isolate by larva development assay. Put shortly:
(§1)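 Larval development assay: test compounds were embedded in an agar-based nutritive medium that supports development from eggs to third-stage larvae (L3). Plates were incubated for 6 days at 28 °C and 80% relative humidity, and egg hatching and larval development were recorded. Values are means of three experiments.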

In test [2] the test system is Trichostrongylus colubriformis. In words: Anthelmintic activity against Trichostrongylus colubriformis infected in gerbils assessed as reduction in worm count at 10 mg/kg, po. Also noted: scale not given: the % may be the effect or the level left. Summed up:
(§2)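 Gerbils (Meriones unguiculatus) were artificially infected with H. contortus larvae 6 days, or T. colubriformis larvae 5 days, before treatment. They were then dosed orally or subcutaneously, and controls received a placebo formulation. Three days post-treatment the animals were sacrificed and dissected for worm recovery.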

For test [3], the system named is Trichostrongylus colubriformis. The test is described as follows: Anthelmintic activity against levamisole-resistant Trichostrongylus colubriformis isolate by larva development assay. Put shortly:
as §1

Test [4] concerns Haemonchus contortus. In words: Anthelmintic activity against Haemonchus contortus infected in gerbils assessed as reduction in worm count at 10 mg/kg, po. Also noted: scale not given: the % may be the effect or the level left. Put shortly:
as §2

For test [5], the system named is Trichostrongylus colubriformis. The test is described as follows: Anthelmintic activity against Trichostrongylus colubriformis infected in gerbils assessed as reduction in worm count at 1 mg/kg, po. Also noted: scale not given: the % may be the effect or the level left. Put shortly: as §2
The subject of test [6] is Trichostrongylus colubriformis. The test is described as follows: Anthelmintic activity against Trichostrongylus colubriformis infected in gerbils assessed as reduction in worm count at 1 mg/kg, sc. Also noted: scale not given: the % may be the effect or the level left. The settings on record: route subcutaneous. Put shortly:
as §2

Test [7] concerns Haemonchus contortus. In words: Anthelmintic activity against Haemonchus contortus infected in gerbils assessed as reduction in worm count at 1 mg/kg, sc. Also noted: scale not given: the % may be the effect or the level left. The note with it: route subcutaneous. Summed up: as §2
Test [8] concerns Haemonchus contortus. In words: Anthelmintic activity against Haemonchus contortus infected in gerbils assessed as reduction in worm count at 1 mg/kg, po. Also noted: scale not given: the % may be the effect or the level left. Summed up:
as §2

The subject of test [9] is Trichostrongylus colubriformis. In words: Anthelmintic activity against Trichostrongylus colubriformis infected in gerbils assessed as reduction in worm count at 3.2 mg/kg, po. Also on record: scale not given: the % may be the effect or the level left. Put shortly:
as §2

Test [10] relates to Haemonchus contortus. In words: Anthelmintic activity against Haemonchus contortus infected in gerbils assessed as reduction in worm count at 3.2 mg/kg, po. Also noted: scale not given: the % may be the effect or the level left. Summed up: as §2

Molecules are shown by their SMILES.

Our source for the EC100 and Activity values is ChEMBL document CHEMBL1145606, “Discovery of amino-acetonitrile derivatives, a new class of synthetic anthelmintic compounds” (2008).

For the molecule `CC(C#N)(COc1ccc(Cl)cc1Cl)NC(=O)c1ccc(OC(F)(F)F)cc1` (stereo unspecified), the EC100 (in the test on Haemonchus contortus [1]; in test [3]) was 0.1 ppm throughout. The Activity was determined as 100% in test [2] and 94% with Haemonchus contortus [4].
In the case of `CCc1ccccc1OCC(C)(C#N)NC(=O)c1ccc(OC(F)(F)F)cc1` (stereo unspecified), the EC100 (in the test on Haemonchus contortus [1]; in test [3]) was 0.32 ppm in each case.
For the molecule `CC(C#N)(COc1cc(C#N)ccc1C(F)(F)F)NC(=O)c1ccc(C(F)(F)F)cc1` (stereo unspecified), the EC100 in the test on Haemonchus contortus [1] is given as 0.032 ppm; in test [3] it was 0.1 ppm. The Activity worked out at 87% in [5], 72% in test [6], 90% with Haemonchus contortus [7] and 97% in the test on Haemonchus contortus [8].
On to `C[C@](C#N)(COc1cc(C#N)ccc1C(F)(F)F)NC(=O)c1ccc(SC(F)(F)F)cc1` [MONEPANTEL], for which the EC100 is 0.0032 ppm in the test on Haemonchus contortus [1] and 0.01 ppm in test [3].
In the same order, the values of `CC(C#N)(COc1ccccc1Cl)NC(=O)c1ccc(OC(F)(F)F)cc1` (stereo unspecified) are 0.032 ppm and 0.032 ppm.
Turning to `CC(C#N)(COc1cc(C#N)ccc1C(F)(F)F)NC(=O)c1ccc(SC(F)(F)F)cc1` (stereo unspecified), the figures for the EC100 (in the test with Haemonchus contortus [1]; in test [3]) were 0.01 ppm and 0.032 ppm, respectively. Also, the Activity in test [5] worked out at 100%; in [6], 84%; in the test with Haemonchus contortus [7] it was 99%; with Haemonchus contortus [8] it was 100%.
Consider `CC(C#N)(COc1ccccc1C(F)(F)F)NC(=O)c1ccccc1` (stereo unspecified), for which the EC100 in the test on Haemonchus contortus [1] is 10 ppm; in test [3], over 10 ppm.
As for `CC(C#N)(COc1ccccc1C(F)(F)F)NC(=O)c1ccc(-c2ccccc2)cc1` (stereo unspecified), the EC100 (in the test with Haemonchus contortus [1]; in test [3]) was over 10 ppm throughout.
With `CC(C#N)(COc1c(Cl)cccc1Cl)NC(=O)c1ccc(C(F)(F)F)cc1` (stereo unspecified), the EC100 (in the test with Haemonchus contortus [1]; in [3]) was over 10 ppm in each case.
As to `CC(C#N)(COc1cc(F)ccc1Cl)NC(=O)c1ccc(OC(F)(F)F)cc1` (stereo unspecified), the values for the EC100 (in the test with Haemonchus contortus [1]; in test [3]) were 0.01 ppm and 0.032 ppm, respectively. For the same molecule, the Activity in test [9] worked out at 79%; with Haemonchus contortus [10], 92%.
Take `CC(C#N)(COc1ccc(C#N)cc1C(F)(F)F)NC(=O)c1ccc(OC(F)(F)F)cc1` (stereo unspecified): the EC100 is reported as 0.032 ppm in the test on Haemonchus contortus [1] and 0.1 ppm in [3]. The Activity in test [5] came to 98%; in [6], 97%; in the test on Haemonchus contortus [7], 91%; in the test on Haemonchus contortus [8] it was 95%.
Consider `CC(C#N)(COc1ccccc1Br)NC(=O)c1ccc(OC(F)(F)F)cc1` (stereo unspecified), for which the EC100 (in the test with Haemonchus contortus [1]; in test [3]) was 0.032 ppm each time. In addition, the Activity worked out at 99% in test [2] and 97% in the test on Haemonchus contortus [4].
As to `CC(C#N)(COc1cccc(F)c1)NC(=O)c1ccc(OC(F)(F)F)cc1` (stereo unspecified), the EC100 worked out at 0.32 ppm in the test with Haemonchus contortus [1] and 1 ppm in [3].
For the molecule `CC(C#N)(COc1cc(F)c(F)cc1C(F)(F)F)NC(=O)c1ccc(SC(F)(F)F)cc1` (stereo unspecified), the EC100 (in the test on Haemonchus contortus [1]; in [3]) was 0.032 ppm in each case. Further, the Activity in test [5] came out at 98%; in [6], 90%; in the test on Haemonchus contortus [7] it was 73%; in the test on Haemonchus contortus [8] it was 84%.
For the molecule `CC(C#N)(COc1ccccc1C(F)(F)F)NC(=O)c1ccc(SC(F)(F)F)cc1` (stereo unspecified), the EC100 (in the test with Haemonchus contortus [1]; in test [3]) was 0.032 ppm in each case. Further, the Activity is 99% in [2] and 77% with Haemonchus contortus [4].
In the case of `CC(C#N)(COc1cc(F)c(F)cc1C(F)(F)F)NC(=O)c1ccc(C(F)(F)F)cc1` (stereo unspecified), the EC100 (in the test on Haemonchus contortus [1]; in test [3]) was 0.032 ppm throughout. The Activity in test [5] is given as 91%; in [6] it was 90%; in the test with Haemonchus contortus [7] it was 94%; in the test with Haemonchus contortus [8], 89%.
As for `CC(C#N)(COc1ccccc1)NC(=O)c1ccc(C(F)(F)F)cc1` (stereo unspecified), the EC100 (with Haemonchus contortus [1]; in [3]) was over 10 ppm each time.
For `Cc1ccc(C(=O)NC(C)(C#N)COc2ccccc2Cl)cc1` (stereo unspecified), the EC100 (in the test with Haemonchus contortus [1]; in [3]) was over 10 ppm in each case.
With `c1ccc([C@H]2CN3CCSC3=N2)cc1` [LEVAMISOLE], the EC100 turned out to be 0.32 ppm in the test on Haemonchus contortus [1] and 10 ppm in test [3].
Take `CC(C#N)(COc1ccccc1Cl)NC(=O)c1ccccc1C(F)(F)F` (stereo unspecified): the EC100 (with Haemonchus contortus [1]; in test [3]) was over 10 ppm throughout.
`CC(C#N)(COc1ccccc1Cl)NC(=O)c1ccc(F)cc1` (stereo unspecified): the EC100 is on record as 3.2 ppm in the test on Haemonchus contortus [1] and 1 ppm in test [3].
In the same order, the values of `C[C@@](C#N)(COc1cc(C#N)ccc1C(F)(F)F)NC(=O)c1ccc(SC(F)(F)F)cc1` are 10 ppm and over 10 ppm.
For the molecule `CC(C#N)(COc1cccc(Cl)c1Cl)NC(=O)c1ccc(C(F)(F)F)cc1` (stereo unspecified), the EC100 (in the test with Haemonchus contortus [1]; in test [3]) was 0.1 ppm in each case. Moreover, the Activity in test [2] is on record as 67%; with Haemonchus contortus [4], 84%.
In the case of `CC(C#N)(COc1ccccc1Cl)NC(=O)c1ccc(Cl)cc1` (stereo unspecified), the EC100 (in the test with Haemonchus contortus [1]; in test [3]) was 0.32 ppm throughout.
Consider `CC(C#N)(COc1cc(F)c(F)cc1C(F)(F)F)NC(=O)c1ccc(OC(F)(F)F)cc1` (stereo in doubt; 19), for which the EC100 with Haemonchus contortus [1] is 0.01 ppm; in [3], 0.032 ppm. Also, the Activity came to 73% in test [5], 75% in test [6], 99% in the test on Haemonchus contortus [7] and 99% in the test on Haemonchus contortus [8].
In the case of `CC(C#N)(COc1cc(F)c(F)cc1C(F)(F)F)NC(=O)c1ccc(OC(F)(F)F)cc1` (single isomer, unassigned; (-)), the EC100 in the test on Haemonchus contortus [1] is reported as 0.0032 ppm; in test [3], 0.01 ppm.
As to `CC(C#N)(COc1cc(F)c(F)cc1Br)NC(=O)c1ccc(OC(F)(F)F)cc1` (stereo unspecified), the EC100 in the test on Haemonchus contortus [1] is 0.01 ppm; in test [3] it was 0.032 ppm. The Activity in [9] is on record as 97%; with Haemonchus contortus [10], 100%.
`CC(C#N)(COc1ccccc1F)NC(=O)c1ccc(C(F)(F)F)cc1` (stereo unspecified): the EC100 (in the test on Haemonchus contortus [1]; in test [3]) was 1 ppm in each case.
For the molecule `CC(C#N)(COc1cc(F)ccc1Br)NC(=O)c1ccc(OC(F)(F)F)cc1` (stereo unspecified), the EC100 came to 0.01 ppm in the test on Haemonchus contortus [1] and 0.1 ppm in test [3]. For the same molecule, the Activity is 99% in [9] and 90% with Haemonchus contortus [10].
Turning to `CC(C#N)(COc1ccccc1C(F)(F)F)NC(=O)c1ccc(OC(F)(F)F)cc1` (stereo unspecified), the EC100 (with Haemonchus contortus [1]; in test [3]) was 0.01 ppm each time. In addition, the Activity in test [2] turned out to be 97%; in the test on Haemonchus contortus [4] it was 98%.
As for `CC(C#N)(COc1ccc(C#N)cc1C(F)(F)F)NC(=O)c1ccc(C(F)(F)F)cc1` (stereo unspecified), the EC100 (in the test on Haemonchus contortus [1]; in [3]) was 0.1 ppm in each case. Also, the Activity in test [5] amounted to 91%; in the test with Haemonchus contortus [8] it was 97%.
Consider `CC(C#N)(COc1ccc(C(F)(F)F)cc1)NC(=O)c1ccc(C(F)(F)F)cc1` (stereo unspecified), for which the EC100 (with Haemonchus contortus [1]; in test [3]) was over 10 ppm throughout.
On to `CC(C#N)(COc1ccc(C#N)cc1C(F)(F)F)NC(=O)c1ccc(SC(F)(F)F)cc1` (stereo unspecified), for which the EC100 (with Haemonchus contortus [1]; in test [3]) was 0.032 ppm throughout. Besides, the Activity worked out at 98% in test [5], 86% in test [6], 92% in the test with Haemonchus contortus [7] and 90% with Haemonchus contortus [8].
Regarding `c1ccc2[nH]c(-c3cscn3)nc2c1` [THIABENDAZOLE], the figures for the EC100 (in the test on Haemonchus contortus [1]; in test [3]) were 10 ppm and 1 ppm, respectively.
As for `CC(C#N)(COc1ccccc1Cl)NC(=O)c1ccc(C(F)(F)F)cc1` (stereo unspecified), the EC100 (with Haemonchus contortus [1]; in test [3]) was 0.032 ppm in each case. For the same molecule, the Activity in [2] is 19%; with Haemonchus contortus [4] it was 88%.
For the molecule `CC(C#N)(COc1ccc(F)cc1Cl)NC(=O)c1ccc(OC(F)(F)F)cc1` (stereo unspecified), the EC100 (with Haemonchus contortus [1]; in test [3]) was 0.032 ppm throughout. Also, the Activity in test [9] worked out at 77%; with Haemonchus contortus [10], 98%.
For `CC(C#N)(COc1ccccc1Cl)NC(=O)c1ccc(C(F)(F)F)cc1F` (stereo unspecified), the EC100 (in the test on Haemonchus contortus [1]; in test [3]) was 0.32 ppm throughout.
`CC(C#N)(COc1cc(C#N)ccc1C(F)(F)F)NC(=O)c1ccc(OC(F)(F)F)cc1` (stereo unspecified): the EC100 with Haemonchus contortus [1] worked out at 0.01 ppm; in [3], 0.032 ppm. Further, the Activity is reported as 85% in test [5], 75% in test [6], 97% with Haemonchus contortus [7] and 95% in the test on Haemonchus contortus [8].
As to `CC(C#N)(COc1ccccc1Cl)NC(=O)c1cccc(OC(F)(F)F)c1` (stereo unspecified), the results for the EC100 (in the test with Haemonchus contortus [1]; in test [3]) were over 10 ppm and 10 ppm, respectively.
`CC(C#N)(COc1cc(F)c(F)cc1C(F)(F)F)NC(=O)c1ccc(OC(F)(F)F)cc1` (single isomer, unassigned; (+)): the figures for the EC100 (in the test with Haemonchus contortus [1]; in [3]) were 1 ppm and 3.2 ppm, respectively.
For the molecule `CC(C#N)(COc1c(F)cc(F)cc1F)NC(=O)c1ccc(OC(F)(F)F)cc1` (stereo unspecified), the EC100 (in the test with Haemonchus contortus [1]; in [3]) was over 10 ppm in each case.
